From ChEMBL document CHEMBL1125061, “Antitumor agents. 111. New 4-hydroxylated and 4-halogenated anilino derivatives of 4'-demethylepipodophyllotoxin as potent inhibitors of human DNA topoisomerase II” (1990)

Tests used:
Homo sapiens = species: Homo sapiens; assay: Cellular protein-DNA complex formation at 10 uM.; assay type: functional; design: reference not given here
[1] = In vitro cytotoxicity against KB cells after a 3-day incubation.; assay type: functional; conditions: Homo sapiens, 72 h, read-out: ID50 (the source's name)
Method in brief: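 KB cell culture, 3-day incubation with drug; read-out was cell number. ID50 taken as the concentration giving a 50% reduction in cell number.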

[2] = target: T1, DNA topoisomerase II (Homo sapiens) (UniProt P11388+Q02880); assay: Evaluated for inhibitory activity against DNA topoisomerase II; assay type: protein assay
[3] = target: T1, DNA topoisomerase II (Homo sapiens); assay: Inhibition of DNA topoisomerase II at 100 uM.; assay type: protein assay
Method in brief: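 Human DNA topoisomerase II inhibition, tested at 25, 50 and 100 μM. […] The ID₅₀ is set from the degree of inhibition across the three concentrations.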

| SMILES | Complex formation (Homo sapiens) [%] | IC50 [1] [µM] | ID50 [2] [µM] | inhibition [3] [%] |
| --- | --- | --- | --- | --- |
| COc1cc([C@@H]2c3cc4c(cc3[C@@H](Nc3ccc(O)cc3)[C@H]3COC(=O)[C@H]23)OCO4)cc(OC)c1O | 211 | 2.26 | 25 | 75 |
| COc1cc([C@@H]2c3cc4c(cc3[C@@H](Nc3ccccc3O)[C@H]3COC(=O)[C@H]23)OCO4)cc(OC)c1OC | 6 | 4.11 |  | 25 |
| COc1cc([C@@H]2c3cc4c(cc3[C@@H](O[C@@H]3O[C@@H]5CO[C@@H](C)O[C@H]5[C@H](O)[C@H]3O)[C@H]3COC(=O)[C@H]23)OCO4)cc(OC)c1O [ETOPOSIDE] | 100 | 0.2 | 50 | 75 |
| COc1cc([C@@H]2c3cc4c(cc3[C@@H](Nc3ccc(I)cc3)[C@H]3COC(=O)[C@H]23)OCO4)cc(OC)c1O | 64 | 0.34 |  | 25 |
| COc1cc([C@@H]2c3cc4c(cc3[C@@H](Nc3cccc(O)c3)[C@H]3COC(=O)[C@H]23)OCO4)cc(OC)c1O | 290 | 0.45 | 5 | > 75 |
| COc1cc([C@@H]2c3cc4c(cc3[C@@H](Nc3ccccc3Cl)[C@H]3COC(=O)[C@H]23)OCO4)cc(OC)c1O | 32 | 2.34 |  | 25 |
| COc1cc([C@@H]2c3cc4c(cc3[C@@H](Nc3ccccc3O)[C@H]3COC(=O)[C@H]23)OCO4)cc(OC)c1O | 151 | 4.54 | 25 | > 75 |
| COc1cc([C@@H]2c3cc4c(cc3[C@@H](Nc3cccc(F)c3)[C@H]3COC(=O)[C@H]23)OCO4)cc(OC)c1O | 158 | 0.23 | 50 | 75 |
| COc1cc([C@@H]2c3cc4c(cc3[C@@H](Nc3ccccc3F)[C@H]3COC(=O)[C@H]23)OCO4)cc(OC)c1O | 121 | 0.25 |  | 50 |
| COc1cc([C@@H]2c3cc4c(cc3[C@@H](Nc3ccc(Br)cc3)[C@H]3COC(=O)[C@H]23)OCO4)cc(OC)c1O | 179 | 0.22 | 100 | 50 |
| COc1cc([C@@H]2c3cc4c(cc3[C@@H](Nc3ccc(Cl)cc3)[C@H]3COC(=O)[C@H]23)OCO4)cc(OC)c1O | 99 | 0.22 | 50 | 75 |
| COc1cc([C@@H]2c3cc4c(cc3[C@@H](Nc3cccc(O)c3)[C@H]3COC(=O)[C@H]23)OCO4)cc(OC)c1OC | 37 | 0.31 |  | 25 |
| COc1cc([C@@H]2c3cc4c(cc3[C@@H](Nc3cccc(Br)c3)[C@H]3COC(=O)[C@H]23)OCO4)cc(OC)c1O | 62 | 2.36 |  | 25 |
| COc1cc([C@@H]2c3cc4c(cc3[C@@H](Nc3ccc(O)cc3)[C@H]3COC(=O)[C@H]23)OCO4)cc(OC)c1OC | 21 | 0.59 |  | 25 |
| COc1cc([C@@H]2c3cc4c(cc3[C@@H](Nc3ccc(F)cc3)[C@H]3COC(=O)[C@H]23)OCO4)cc(OC)c1O | 213 | 0.24 | 10 | > 75 |
| COc1cc([C@@H]2c3cc4c(cc3[C@@H](Nc3cc(F)cc(F)c3)[C@H]3COC(=O)[C@H]23)OCO4)cc(OC)c1O | 115 | 1.08 | 50 | 50 |
| COc1cc([C@@H]2c3cc4c(cc3[C@@H](Nc3cccc(Cl)c3)[C@H]3COC(=O)[C@H]23)OCO4)cc(OC)c1O | 51 | 2.29 |  | 50 |
